Data on 36 molecules can be found in paper PMC4308698 (Scientific Reports, 2015).

Entries after “also recorded” stand apart in the source; their conditions may differ. Bounds are passed on as bounds.

Assay [1] addresses T1, AlinCSP4 (Adelphocoris lineolatus, UniProt K9J9S0).
T1 sequence (K9J9S0 20-127): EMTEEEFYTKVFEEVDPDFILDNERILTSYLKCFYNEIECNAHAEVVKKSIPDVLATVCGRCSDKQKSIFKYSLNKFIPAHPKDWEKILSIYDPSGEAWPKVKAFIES
As to the kind of experiment: Fluorescence competitive binding assay with 1-NPN as probe, recombinant AlinCSP4. Conditions: for binding to AlinCSP4 (in words): competitive binding with 1-NPN. The procedure, abridged:
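Refolded, His-tag-cleaved recombinant protein at 2 μM and 1-NPN at 2 μM in Tris-HCl pH 7.4 were titrated with 1 mM competitor stock to 2–30 μM final, at 25°C. Excitation was 337 nm, with emission read at 390–460 nm. IC50 is the competitor level that halves 1-NPN fluorescence, and Ki = IC50/(1+[1-NPN]/K1-NPN). IC50 <20 μM was taken as good binding; Ki was not calculated when IC50 >30 μM.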

The subject of assay [2] is antennae of female and male adults of A. lineolatus. Conditions: exceptions at 10% level; cited from earlier work.
The test system is the same in assay [3]. Kind of assay: Electroantennogram. Set-up: species or system Adelphocoris lineolatus. The note with it: 0.01%, 0.1%, 1%, 10% v/v, normalized to 10% 3-hexanone. The method in brief: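 Antennae were excised from newly emerged lab-reared adults (green beans and 10% honey, 14L:10D, 29±1°C) and mounted between two electrodes with electrode gel. A 10 μL aliquot per dose was delivered in an air stream of 10 ml/sec, and signals were recorded for 5 s from 1 s before the stimulus. Paraffin oil served as control. Six antennae per sex were tested per compound, given as normalized mean ± SE and compared by one-way ANOVA (α=0.05).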

Assay [4] deals with T1, AlinCSP4. As to the kind of experiment: Binding of fluorescent probe 1-NPN to recombinant AlinCSP4. The method in brief:
(§1)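 Recombinant mature protein (E. coli BL21(DE3), pET30a(+)) was refolded from inclusion bodies, purified by two rounds of Ni affinity, and had the His-tag removed with enterokinase. 2 μM protein in 50 mM Tris-HCl pH 7.4 was titrated with 1 mM 1-NPN in methanol (stock) to 1–16 μM final, at 25°C. Excitation was 337 nm; emission peak was read at 390–460 nm. Analysis assumed 1:1 stoichiometry with fully active protein, using a Scatchard plot.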

The next assay addresses T2, AlinCSP5 (Adelphocoris lineolatus, UniProt K9J9X7).
T2 sequence (K9J9X7 22-127): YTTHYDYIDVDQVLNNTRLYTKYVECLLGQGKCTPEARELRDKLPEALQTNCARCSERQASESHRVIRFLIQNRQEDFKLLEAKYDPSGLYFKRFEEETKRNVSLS
As to the kind of experiment: Binding of fluorescent probe 1-NPN to recombinant AlinCSP5. The procedure, abridged: as §1

A further assay deals with T3, AlinCSP6 (Adelphocoris lineolatus, UniProt K9J9R7).
T3 sequence (K9J9R7 20-132): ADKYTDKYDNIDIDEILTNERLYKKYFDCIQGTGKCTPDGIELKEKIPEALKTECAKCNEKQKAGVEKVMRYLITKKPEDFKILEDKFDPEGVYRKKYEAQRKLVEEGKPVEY
As to the kind of experiment: Binding of fluorescent probe 1-NPN to recombinant AlinCSP6. The method in brief: as §1

Assay [5] relates to female adults of A. lineolatus. Conditions: plant volatile emitted by Bt cotton plants; cited from earlier work.
In another assay the test system is AlinCSP1. The note with it: cited from earlier work.

For the molecule `C=CC(C)(O)CCC=C(C)CCC=C(C)C` (mixture of isomers) [Nerolidol], the IC50 on AlinCSP4 [1] stood at 2 ± 0.17 µM. The “EAG response of terpenoids (in words)” value in assay [2] was “good EAG responses”.
Regarding `Cc1ccc(C=O)cc1C` [3,4-Dimethyl-benzaldehyde], the 50% inhibitory concentration (IC50) on AlinCSP4 [1] came to 10.6 ± 0.75 µM.
The same measure, in the same setting: with `CC(=O)CCC=C(C)C` [6-Methyl-5-hepten-2-one] the figure was 20.2 ± 2.62 µM; with `CC(=O)c1ccccc1` [Acetophenone], 27.5 ± 1.73 µM.
In the case of `O=Cc1ccccc1` [Benzaldehyde], the IC50 on AlinCSP4 [1] came out at 14.3 ± 1.86 µM.
In the case of `CCCCOC(=O)CCC` [Butyl butyrate], the IC50 on AlinCSP4 [1] was determined as 21.1 ± 0.51 µM.
On to `CCCC(=O)OCC` [Ethyl butyrate], for which the IC50 on AlinCSP4 [1] came out at 9.81 ± 1.55 µM.
As to `CCCCCCC=O` [Heptanal], the IC50 at AlinCSP4 [1] worked out at 11.4 ± 0.47 µM.
With `CCCCCC=O` [Hexanal], at AlinCSP4 [1], the 50% inhibitory concentration (IC50) came to 10.5 ± 2.11 µM.
Turning to `CCCCCCOC(=O)CCC` [Hexyl butyrate], the “EAG response (in words)” value in assay [3] is given as “more sensitive EAG responses”. In addition, the IC50 at AlinCSP4 [1] is 9.22 ± 1.77 µM.
`CCCCCCOC(=O)CCCCC` [Hexyl hexanoate]: at AlinCSP4 [1], the IC50 is 2.36 ± 0.21 µM.
As to `c1ccc2[nH]ccc2c1` [Indole], the half-inhibitory concentration (IC50) at AlinCSP4 [1] is 23.3 ± 1.6 µM.
Same read-out and setting: under `CCCCCCO` [Ligand 1-Hexanol, 1-Hexanol] stands 12.5 ± 0.88 µM.
For `c1ccc(Nc2cccc3ccccc23)cc1` [Ligand 1-NPN, N-phenyl-1-naphthylamine], the Kd was determined as 2.8 ± 0.4 µM at AlinCSP4 [4], 4.2 ± 0.5 µM on AlinCSP5 and 8.3 ± 1.8 µM on AlinCSP6.
As for `CCCCCC(C)=O` [Ligand 2-Heptanone, 2-Heptanone], on AlinCSP4 [1], the IC50 amounted to 27.3 ± 0.6 µM.
`CCCCC(C)O` (stereo not drawn) [Ligand 2-Hexanol, 2-Hexanol]: the IC50 at AlinCSP4 [1] came out at 9.63 ± 0.3 µM.
On the same count and under the same terms, with `CCCCC(C)=O` [Ligand 2-Hexanone, 2-Hexanone] the figure was 25.7 ± 0.53 µM; with `CCCCCCC(C)=O` [Ligand 2-Octanone, 2-Octanone], 25.2 ± 2.39 µM.
Consider `CCCC(=O)CC` [Ligand 3-Hexanone, 3-Hexanone], for which the IC50 at AlinCSP4 [1] is 24.2 ± 0.84 µM. Also, in assay [5], the “attraction of female adults (in words)” value is reported as “strongly attract”.
Take `C=C(C)[C@H]1CC=C(C)CC1` [Limonene]: the “binding to AlinCSP4 (in words)” value at AlinCSP4 [1] is on record as “no binding”. In addition, the “EAG response of terpenoids (in words)” value in assay [2] was “good EAG responses”.
On to `COC(=O)c1ccccc1O` [Methyl salicylate], for which the IC50 on AlinCSP4 [1] worked out at 12.7 ± 2.01 µM.
On to `C=CC(=C)CCC=C(C)C` [Myrcene], for which the IC50 on AlinCSP4 [1] amounted to 20.1 ± 0.81 µM.
As for `CCCCCCCCC=O` [Nonanal], the IC50 on AlinCSP4 [1] was found to be 13 ± 1.43 µM.
Same read-out and setting: under `CCCCCCCCCOC(C)=O` [Nonyl acetate] stands 5.83 ± 0.44 µM; under `CCCCCCCC=O` [Octanal], 10.9 ± 0.86 µM.
For the molecule `CCCCCCCCCCC` [Undecane], the IC50 at AlinCSP4 [1] was 7.13 ± 1.29 µM.
In the case of `CC/C=C\CCO` [cis-3-Hexen-1-ol], the IC50 on AlinCSP4 [1] was 21.7 ± 0.88 µM.
`CC/C=C\CCOC(C)=O` [cis-3-hexenyl acetate]: at AlinCSP4 [1], the IC50 was more than 30 µM and the “binding to AlinCSP4 (in words)” value is on record as “no binding; also recorded: no or very weak binding”. For the same molecule, in the assay with AlinCSP1, the “binding affinity to AlinCSP1 (in words)” value is “very good binding affinity”.
Consider `CCC/C=C/C=O` [trans-2-Hexenal], for which the IC50 at AlinCSP4 [1] was found to be 16.3 ± 0.51 µM.
With `CCC/C=C/COC(=O)CCC` [trans-2-hexenyl butyrate], the “EAG response (in words)” value in assay [3] was “more sensitive EAG responses”. Also, the IC50 at AlinCSP4 [1] was 11 ± 2.09 µM.
As for `C=C/C(C)=C/CC=C(C)C` [trans-β-Ocimene, trans -β-Ocimene], the “binding to AlinCSP4 (in words)” value at AlinCSP4 [1] is on record as “no binding”.
As for `CC1=CC[C@H](C(C)C)C=C1` [α-Phellandrene], on AlinCSP4 [1], the IC50 was more than 30 µM and the “binding to AlinCSP4 (in words)” value is recorded as “no binding”. Further, the “EAG response of terpenoids (in words)” value in assay [2] is listed as “good EAG responses”.
Regarding `C=C1CC/C=C(\C)CC[C@@H]2[C@@H]1CC2(C)C` [β-Caryophyllene], at AlinCSP4 [1], the IC50 turned out to be 2.26 ± 0.26 µM.
On to `CC(=O)/C=C/C1=C(C)CCCC1(C)C` [β-Ionone], for which, on AlinCSP4 [1], the IC50 came to 10.1 ± 1.24 µM.
As for `C=C1CCC2CC1C2(C)C` (stereo not drawn) [β-Pinene], at AlinCSP4 [1], the IC50 was more than 30 µM and the “binding to AlinCSP4 (in words)” value was “no binding”.
In the case of (+)-α-Pinene, on AlinCSP4 [1], the “binding to AlinCSP4 (in words)” value is given as “no binding”.
